Results: ChEMBL document CHEMBL4118097, “Selective Inhibitors of Dual Leucine Zipper Kinase (DLK, MAP3K12) with Activity in a Model of Alzheimer's Disease” (J Med Chem, 2017)

How the values were obtained:
[1] = target: Mitogen-activated protein kinase kinase kinase 9 (Homo sapiens, UniProt P80192); assay: Inhibition of recombinant human GST-tagged MLK1 expressed in baculovirus expression system by FRET assay
[2] = target: Serine/threonine-protein kinase Sgk3 (Homo sapiens) (UniProt Q96BR1); assay: Inhibition of recombinant full length GST-tagged human SGK3 catalytic domain (87 to 496 residues) expressed in baculovirus expression system at 1 uM by FRET assay relative to control
Serine/threonine-protein kinase Sgk3 (Homo sapiens), sequence (Q96BR1 whole entry, the tested form may be a part): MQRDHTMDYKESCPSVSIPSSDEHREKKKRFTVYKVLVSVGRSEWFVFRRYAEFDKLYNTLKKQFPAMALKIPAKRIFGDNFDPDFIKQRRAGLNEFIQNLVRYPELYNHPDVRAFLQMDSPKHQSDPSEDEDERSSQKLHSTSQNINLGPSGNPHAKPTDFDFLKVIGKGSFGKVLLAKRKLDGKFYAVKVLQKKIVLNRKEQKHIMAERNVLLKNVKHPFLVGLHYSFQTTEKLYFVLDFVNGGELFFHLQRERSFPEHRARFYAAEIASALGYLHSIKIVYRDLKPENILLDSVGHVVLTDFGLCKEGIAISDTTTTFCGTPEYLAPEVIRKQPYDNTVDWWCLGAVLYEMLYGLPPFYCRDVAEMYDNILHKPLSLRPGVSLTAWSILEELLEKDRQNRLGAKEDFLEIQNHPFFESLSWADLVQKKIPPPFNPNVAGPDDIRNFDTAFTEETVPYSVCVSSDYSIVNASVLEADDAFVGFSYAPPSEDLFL
Outline: (§1)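 Single-concentration screen at 1 μM in Life Technologies SelectScreen, across a 220-kinase panel. Z′-LYTE format measures phosphorylation of a labeled peptide by FRET. Results are reported as percent inhibition.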

[3] = target: Neuronal acetylcholine receptor; alpha4/beta2 (Homo sapiens) (UniProt P17787+P43681); assay: Binding affinity to alpha4beta2 nAChR (unknown origin) receptor at 10 uM relative to control; type: protein-complex assay
Outline: (§2)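 Broad radioligand-binding and enzyme screening panel covering 42 targets (biogenic amine and neuropeptide receptors, ion channels, neurotransmitter transporters, acetylcholinesterase). Single test concentration of 10 μM. Results expressed as binding relative to control, with a hit defined as >50% of control.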

[4] = target: Receptor-interacting serine/threonine-protein kinase 2 (Homo sapiens) (UniProt O43353); assay: Inhibition of recombinant His-tagged human RIPK2 catalytic domain (1 to 299 residues) expressed in baculovirus expression system at 1 uM by FRET assay relative to control; outline: as §1
[5] = target: Mitogen-activated protein kinase kinase kinase 10 (Homo sapiens, UniProt Q02779); assay: Inhibition of recombinant human full length GST-tagged MLK2 expressed in baculovirus expression system by FRET assay
[6] = target: Muscle, skeletal receptor tyrosine-protein kinase (Homo sapiens) (UniProt O15146); assay: Inhibition of recombinant GST-tagged human MUSK cytoplasmic domain expressed in baculovirus expression system at 1 uM by FRET assay relative to control
Muscle, skeletal receptor tyrosine-protein kinase (Homo sapiens), sequence (O15146 whole entry, the tested form may be a part): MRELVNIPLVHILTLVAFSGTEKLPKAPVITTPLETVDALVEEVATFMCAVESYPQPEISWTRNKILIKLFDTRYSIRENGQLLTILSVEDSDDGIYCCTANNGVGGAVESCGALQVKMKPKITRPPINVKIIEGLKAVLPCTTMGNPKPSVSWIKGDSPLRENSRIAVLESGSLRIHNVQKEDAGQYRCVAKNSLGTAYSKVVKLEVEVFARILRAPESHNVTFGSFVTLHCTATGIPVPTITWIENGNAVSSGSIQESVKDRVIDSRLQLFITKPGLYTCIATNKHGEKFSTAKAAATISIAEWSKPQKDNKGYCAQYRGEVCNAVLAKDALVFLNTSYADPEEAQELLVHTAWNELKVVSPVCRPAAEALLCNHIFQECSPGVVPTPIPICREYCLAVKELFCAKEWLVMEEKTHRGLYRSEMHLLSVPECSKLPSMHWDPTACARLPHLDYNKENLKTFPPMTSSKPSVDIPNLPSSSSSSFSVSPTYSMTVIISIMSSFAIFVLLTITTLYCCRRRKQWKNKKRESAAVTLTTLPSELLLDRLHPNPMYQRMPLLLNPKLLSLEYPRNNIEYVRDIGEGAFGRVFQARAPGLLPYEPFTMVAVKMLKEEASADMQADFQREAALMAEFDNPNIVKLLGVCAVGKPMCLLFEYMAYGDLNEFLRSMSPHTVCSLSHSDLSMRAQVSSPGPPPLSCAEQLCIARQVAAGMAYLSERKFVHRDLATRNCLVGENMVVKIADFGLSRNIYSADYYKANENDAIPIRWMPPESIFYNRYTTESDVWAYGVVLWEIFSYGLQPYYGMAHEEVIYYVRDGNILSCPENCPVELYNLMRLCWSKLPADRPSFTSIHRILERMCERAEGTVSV
Outline: (§3)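 Single-point screen at 1 μM compound in a 220-kinase panel run by Life Technologies (SelectScreen). Z′-LYTE format: phosphorylation of a labeled peptide substrate read by FRET. Values are reported as percent inhibition.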

[7] = target: Focal adhesion kinase 1 (Homo sapiens) (UniProt Q05397); assay: Inhibition of recombinant full length GST-tagged human FAK expressed in baculovirus expression system at 1 uM by FRET assay relative to control; outline: as §1
Focal adhesion kinase 1 (Homo sapiens), sequence (Q05397 2-1052 limits assumed): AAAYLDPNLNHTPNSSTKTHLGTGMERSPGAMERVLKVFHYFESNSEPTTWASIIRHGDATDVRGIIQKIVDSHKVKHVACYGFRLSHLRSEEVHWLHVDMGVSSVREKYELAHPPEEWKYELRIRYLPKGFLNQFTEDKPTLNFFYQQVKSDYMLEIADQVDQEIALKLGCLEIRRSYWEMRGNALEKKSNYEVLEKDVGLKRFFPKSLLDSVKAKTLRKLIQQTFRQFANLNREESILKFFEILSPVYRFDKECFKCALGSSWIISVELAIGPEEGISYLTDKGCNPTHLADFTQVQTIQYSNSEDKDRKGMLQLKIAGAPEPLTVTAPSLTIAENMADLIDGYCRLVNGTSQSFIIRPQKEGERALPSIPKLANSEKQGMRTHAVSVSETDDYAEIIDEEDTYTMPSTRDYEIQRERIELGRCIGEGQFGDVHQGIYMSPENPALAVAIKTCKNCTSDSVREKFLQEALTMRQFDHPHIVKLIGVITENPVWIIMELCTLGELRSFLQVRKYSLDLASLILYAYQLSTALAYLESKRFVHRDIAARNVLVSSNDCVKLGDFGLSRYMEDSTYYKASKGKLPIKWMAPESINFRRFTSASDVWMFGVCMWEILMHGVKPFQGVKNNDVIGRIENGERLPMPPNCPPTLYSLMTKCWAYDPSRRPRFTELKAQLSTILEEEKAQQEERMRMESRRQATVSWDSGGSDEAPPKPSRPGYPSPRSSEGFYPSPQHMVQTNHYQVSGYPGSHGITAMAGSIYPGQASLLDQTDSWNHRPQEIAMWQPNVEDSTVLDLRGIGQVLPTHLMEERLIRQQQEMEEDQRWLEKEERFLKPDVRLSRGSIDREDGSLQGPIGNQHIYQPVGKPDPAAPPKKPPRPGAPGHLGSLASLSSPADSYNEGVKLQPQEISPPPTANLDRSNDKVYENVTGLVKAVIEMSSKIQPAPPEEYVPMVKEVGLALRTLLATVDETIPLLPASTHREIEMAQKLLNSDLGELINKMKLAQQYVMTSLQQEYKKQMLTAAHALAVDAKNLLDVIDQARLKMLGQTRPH

[8] = target: Tyrosine-protein kinase ITK/TSK (Homo sapiens) (UniProt Q08881); assay: Inhibition of recombinant full length GST-tagged human ITK cytoplasmic domain (473 to end residues) expressed in baculovirus expression system at 1 uM by FRET relative to control; outline: as §1
[9] = target: 5'-AMP-activated protein kinase catalytic subunit alpha-1 (Homo sapiens) (UniProt Q13131); assay: Inhibition of PRKAA1 (unknown origin) at 1 uM by FRET assay relative to control
[10] = target: Peroxisome proliferator-activated receptor delta (Homo sapiens) (UniProt Q03181); assay: Binding affinity to recombinant human PPARdelta at 10 uM relative to control; outline: as §2
[11] = target: Ribosomal protein S6 kinase (Homo sapiens) (UniProt P51812+Q9UBS0+O75676+Q15349+O75582+P23443+Q9UK32+Q15418); assay: Inhibition of recombinant GST-tagged human p70S6K catalytic domain expressed in baculovirus expression system at 1 uM by FRET assay relative to control; outline: as §3
[12] = target: Serine/threonine-protein kinase MARK1 (Homo sapiens) (UniProt Q9P0L2); assay: Inhibition of recombinant full Length GST-tagged human MARK1 expressed in baculovirus expression system at 1 uM by FRET assay relative to control; outline: as §1
[13] = target: RAC-alpha serine/threonine-protein kinase (Homo sapiens) (UniProt P31749); assay: Inhibition of recombinant full length His-tagged human AKT1 expressed in baculovirus expression system at 1 uM by FRET assay relative to control
[14] = target: Bone morphogenetic protein receptor type-1A (Homo sapiens) (UniProt P36894); assay: Inhibition of recombinant full length N-terminal GST-tagged human BMPR1A catalytic domain expressed in insect cells at 1 uM by FRET assay relative to control
[15] = target: Mitogen-activated protein kinase kinase kinase 12 (Mus musculus) (UniProt Q60700); assay: Inhibition of DLK in CD-1 mouse DRG neuron assessed as axonal protection pre-incubated for 2 hrs before NGF deprivation for 16 to 20 hrs by Campenot chamber based fluorescence assay
Mitogen-activated protein kinase kinase kinase 12 (Mus musculus), sequence (Q60700 whole entry): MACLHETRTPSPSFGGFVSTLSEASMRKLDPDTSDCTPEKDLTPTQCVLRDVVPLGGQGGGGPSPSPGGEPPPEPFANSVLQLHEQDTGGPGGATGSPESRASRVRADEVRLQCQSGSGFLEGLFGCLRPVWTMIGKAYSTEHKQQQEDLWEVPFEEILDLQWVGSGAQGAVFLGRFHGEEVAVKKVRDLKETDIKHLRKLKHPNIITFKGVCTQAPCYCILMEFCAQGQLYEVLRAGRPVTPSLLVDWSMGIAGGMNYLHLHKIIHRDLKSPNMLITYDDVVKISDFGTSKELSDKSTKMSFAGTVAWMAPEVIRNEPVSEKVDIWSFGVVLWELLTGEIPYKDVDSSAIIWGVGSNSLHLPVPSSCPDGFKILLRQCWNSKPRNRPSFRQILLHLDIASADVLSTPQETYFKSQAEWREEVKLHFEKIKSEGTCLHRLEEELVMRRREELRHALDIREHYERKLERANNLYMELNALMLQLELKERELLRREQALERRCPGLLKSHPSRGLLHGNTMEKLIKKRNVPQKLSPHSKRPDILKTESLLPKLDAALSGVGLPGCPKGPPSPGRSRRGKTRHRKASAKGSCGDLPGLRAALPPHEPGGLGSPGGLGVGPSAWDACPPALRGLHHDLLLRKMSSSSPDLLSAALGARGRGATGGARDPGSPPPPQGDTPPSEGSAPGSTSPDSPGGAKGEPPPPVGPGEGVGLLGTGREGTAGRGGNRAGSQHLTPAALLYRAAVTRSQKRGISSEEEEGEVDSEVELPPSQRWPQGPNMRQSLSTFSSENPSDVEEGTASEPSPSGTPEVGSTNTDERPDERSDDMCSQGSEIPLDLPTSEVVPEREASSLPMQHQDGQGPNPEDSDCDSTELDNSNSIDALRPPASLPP
Outline: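 High-content imaging assay of axon degeneration, with automated quantification of axons. Protection is expressed relative to a positive control in which degeneration was not induced. EC50 was taken from dose-response curves, each point being the average of three independent assays ± SD.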

[16] = target: Casein kinase I isoform alpha (Homo sapiens) (UniProt P48729); assay: Inhibition of CK1alpha1 (unknown origin) at 1 uM by FRET assay relative to control
[17] = target: BDNF/NT-3 growth factors receptor (Homo sapiens) (UniProt Q16620); assay: Inhibition of recombinant His-tagged human TrkB cytoplasmic domain expressed in baculovirus expression system at 1 uM by FRET assay relative to control; outline: as §1
[18] = target: Megakaryocyte-associated tyrosine-protein kinase (Homo sapiens) (UniProt P42679); assay: Inhibition of recombinant full length His-tagged human Hyl cytoplasmic domain expressed in Escherichia coli at 1 uM by FRET relative to control
[19] = target: Dual specificity mitogen-activated protein kinase kinase 1 (Homo sapiens) (UniProt Q02750); assay: Inhibition of recombinant full length His-tagged human MEK1 expressed in baculovirus expression system at 1 uM by FRET assay relative to control
[20] = target: Tyrosine-protein kinase JAK1 (Homo sapiens) (UniProt P23458); assay: Inhibition of recombinant GST-tagged human JAK1 catalytic domain (866 to 1154 residues) expressed in baculovirus expression system at 1 uM by FRET relative to control; outline: as §3
[21] = target: Aurora kinase B (Homo sapiens) (UniProt Q96GD4); assay: Inhibition of recombinant full length His-tagged human Aurora B expressed in baculovirus expression system at 1 uM by FRET assay relative to control
Aurora kinase B (Homo sapiens), sequence (Q96GD4 whole entry): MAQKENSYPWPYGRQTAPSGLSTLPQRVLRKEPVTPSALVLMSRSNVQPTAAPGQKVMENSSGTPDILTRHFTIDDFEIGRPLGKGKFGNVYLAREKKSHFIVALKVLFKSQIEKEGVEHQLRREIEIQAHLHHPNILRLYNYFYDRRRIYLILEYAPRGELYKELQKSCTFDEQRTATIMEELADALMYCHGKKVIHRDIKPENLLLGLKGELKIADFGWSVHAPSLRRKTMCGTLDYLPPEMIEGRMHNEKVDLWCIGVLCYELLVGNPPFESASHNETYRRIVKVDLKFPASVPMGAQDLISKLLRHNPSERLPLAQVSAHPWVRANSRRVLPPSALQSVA

[22] = target: Glycogen synthase kinase-3 alpha (Homo sapiens) (UniProt P49840); assay: Inhibition of GSK3alpha (unknown origin) at 1 uM by FRET relative to control
Glycogen synthase kinase-3 alpha (Homo sapiens), sequence (P49840 2-483 limits assumed): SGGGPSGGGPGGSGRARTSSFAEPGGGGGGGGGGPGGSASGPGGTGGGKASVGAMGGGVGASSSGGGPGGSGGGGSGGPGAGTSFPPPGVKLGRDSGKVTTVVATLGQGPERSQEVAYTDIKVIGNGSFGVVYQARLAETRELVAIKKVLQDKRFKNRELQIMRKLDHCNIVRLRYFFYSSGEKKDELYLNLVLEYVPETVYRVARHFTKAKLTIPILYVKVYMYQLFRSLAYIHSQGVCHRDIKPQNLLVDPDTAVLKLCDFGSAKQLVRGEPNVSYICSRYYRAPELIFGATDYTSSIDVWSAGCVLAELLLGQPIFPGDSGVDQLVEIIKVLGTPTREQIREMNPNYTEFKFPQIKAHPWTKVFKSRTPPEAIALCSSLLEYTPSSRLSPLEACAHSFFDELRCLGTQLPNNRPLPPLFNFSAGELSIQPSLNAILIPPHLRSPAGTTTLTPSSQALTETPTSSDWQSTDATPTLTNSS

[23] = system: RAF proto-oncogene serine/threonine-protein kinase (Homo sapiens), P04049 [Y340D,Y341D]; assay: Inhibition of recombinant N-terminal GST-tagged human RAF1 catalytic domain (306 to 648 residues) Y340D/Y341D double mutant expressed in baculovirus expression system at 1 uM by FRET assay relative to control
RAF proto-oncogene serine/threonine-protein kinase (Homo sapiens), P04049 [Y340D,Y341D], sequence (P04049 whole entry Y340D/Y341D, the tested form may be a part): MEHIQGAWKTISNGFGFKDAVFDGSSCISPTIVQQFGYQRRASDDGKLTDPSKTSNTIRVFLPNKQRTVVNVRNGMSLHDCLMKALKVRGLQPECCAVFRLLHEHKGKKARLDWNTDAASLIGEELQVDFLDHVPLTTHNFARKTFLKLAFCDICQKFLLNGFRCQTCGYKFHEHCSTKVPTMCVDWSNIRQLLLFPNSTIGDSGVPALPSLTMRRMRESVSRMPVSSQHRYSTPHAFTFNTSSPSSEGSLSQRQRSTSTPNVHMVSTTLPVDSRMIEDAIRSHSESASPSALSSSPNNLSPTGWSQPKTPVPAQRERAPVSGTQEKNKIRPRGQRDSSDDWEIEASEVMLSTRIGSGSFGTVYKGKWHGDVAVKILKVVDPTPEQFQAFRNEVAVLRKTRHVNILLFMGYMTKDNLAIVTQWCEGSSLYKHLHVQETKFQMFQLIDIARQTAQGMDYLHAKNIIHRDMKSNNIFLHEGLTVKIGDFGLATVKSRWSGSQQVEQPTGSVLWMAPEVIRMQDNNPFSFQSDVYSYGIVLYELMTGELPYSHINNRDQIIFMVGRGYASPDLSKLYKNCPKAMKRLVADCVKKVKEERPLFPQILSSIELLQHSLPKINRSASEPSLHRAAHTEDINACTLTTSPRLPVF
Outline: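 Part of a 220-kinase panel run at a single concentration of 1 μM. Z′-LYTE format: phosphorylation of a labelled peptide read by FRET. Values reported as percent inhibition.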

[24] = target: Adenosine receptor A1 (Homo sapiens) (UniProt P30542); assay: Binding affinity to recombinant human A1 adenosine receptor at 10 uM relative to control; outline: as §2
[25] = target: Casein kinase I isoform gamma-1 (Homo sapiens) (UniProt Q9HCP0); assay: Inhibition of CK1gamma1 (unknown origin) at 1 uM by FRET assay relative to control

With `Nc1ncc(-c2cc([C@H]3[C@@H]4CN(C5COC5)C[C@@H]43)n(CC3CC3)n2)cc1C(F)(F)F` the IC50 [1] was 3.5 µM, the inhibition [2] was -0.1% and the Activity [3] was over 50%. For the same molecule, the inhibition [4] was 41.4%, the IC50 [5] was 5.15 µM and the inhibition [6] was 27.8%. The inhibition [7] was 10.4%, the inhibition [8] was 0.8% and the inhibition [9] was 3.3%. For the same molecule, the Activity [10] was over 50%, the inhibition [11] was 6.9% and the inhibition [12] was 12.1%. For the same molecule, the inhibition [13] was -0.4%, the inhibition [14] was 1.5% and the Activity [15] was “Dose-dependent effect”. For the same molecule, the inhibition [16] was 1.1%, the inhibition [17] was 38.8% and the inhibition [18] was 0.1%. For the same molecule, the inhibition [19] was 0%, the inhibition [20] was 3.9% and the inhibition [21] was 7.4%. For the same molecule, the inhibition [22] was 0.8%, the inhibition [23] was 4% and the Activity [24] was over 50%. For the same molecule, the inhibition [25] was 2%.

In the case of `CC(C)n1nc(-c2cnc(N)c(OC(F)(F)F)c2)cc1[C@H]1[C@@H]2CN(C3COC3)C[C@@H]21`, the IC50 [1] is reported as 5.92 µM, the inhibition [2] is reported as 6.1% and the Activity [3] is reported as over 50%. For the same molecule, the inhibition [4] was 34.2%, the IC50 [5] was 7.88 µM and the inhibition [6] was 4%. For the same molecule, the inhibition [7] was 11.1%, the inhibition [8] was 10.9% and the inhibition [9] was 5%. It also gave an Activity [10] of over 50%, an inhibition [11] of 4.5% and an inhibition [12] of 11.4%. For the same molecule, the inhibition [13] was 1.7%, the inhibition [14] was -2.3% and the Activity [15] was “Dose-dependent effect”. The inhibition [16] was -0.3%, the inhibition [17] was 44.3% and the inhibition [18] was 7.5%. The inhibition [19] was 14.8%, the inhibition [20] was 6.9% and the inhibition [21] was 14.4%. For the same molecule, the inhibition [22] was 7.8%, the inhibition [23] was -1.9% and the Activity [24] was over 50%. It also gave an inhibition [25] of 8.4%.
